These results are taken from ChEMBL document CHEMBL4706740, “Structure-Activity Study of Nitazoxanide Derivatives as Novel STAT3 Pathway Inhibitors” (ACS Med Chem Lett, 2021).

The test system of data set [1] is HeLa. The experiment in a line: Induction of cell cycle arrest in human HeLa cells assessed as accumulation at S phase at 40 uM measured after 24 hrs by flow cytometry analysis (reference value: 34.04%). It counts as functional. In general terms: Flow cytometry measures light scatter and fluorescence of single cells or particles in a stream.
The nature of data set [2]: Half life in Sprague-Dawley rat at 5 mg/kg, iv. The format is ADME, organism-based. The conditions noted are these: in vivo. The procedure, abridged:
(§1)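 Rats, n = 3 per group, received a single dose either intragastrically (25 mg/kg) or intravenously (5 mg/kg). Plasma concentration–time curves were used to derive t1/2α, t1/2β, Vd/F, CL/F, AUC0–∞, Tmax and Cmax. Absolute oral bioavailability was calculated from the ig and iv data.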

The test system of data set [3] is HL-60. The experiment in a line: Antiproliferative activity against human HL60 cells assessed as cell growth inhibition measured after 48 hrs by MTT assay. It counts as functional, cell-based. The conditions noted are these: HL-60, 48 h.
In data set [4] the test system is HeLa. The experiment in a line: Effect on Src level in human Hela cells upto 80 uM after 24 hrs by Western blot analysis. It counts as functional, cell-based. Particulars: dose microM <=80, time […]. On the technique in general: A western blot detects proteins with antibodies after separation by electrophoresis.
Data set [5] is described as follows: Cytotoxicity against human HEK-Blue IL-6 cells assessed as cell death at > 10 uM. It counts as cell-based.
For data set [6], the system named is HeLa. Put plainly: Induction of apoptosis in human HeLa cells assessed as late apoptotic cells at 20 uM incubated for 24 hrs by Annexin V-FITC/PI staining based flow cytometry (reference value: 4.7%). It counts as functional.
Data set [7] has as its system HeLa. Put plainly: Induction of cell cycle arrest in human HeLa cells assessed as accumulation at G0/G1 phase at 40 uM measured after 24 hrs by flow cytometry analysis (reference value: 54.16%). The format is functional.
Data set [8] has as its system HeLa. The experiment in a line: Induction of apoptosis in human HeLa cells assessed as late apoptotic cells at 40 uM incubated for 24 hrs by Annexin V-FITC/PI staining based flow cytometry (reference value: 4.7%). It counts as functional.
The test system of data set [9] is HeLa. Put plainly: Induction of apoptosis in human HeLa cells assessed as late apoptotic cells at 10 uM incubated for 24 hrs by Annexin V-FITC/PI staining based flow cytometry (reference value: 4.7%). It counts as functional.
The nature of data set [10]: Apparent oral clearance in Sprague-Dawley rat at 25 mg/kg, IG. It counts as ADME, organism-based. Particulars: in vivo, read-out: CL(app) (converted). The procedure, abridged:
as §1

pIC50: −log10 of the molar value. The source made the active and inactive calls.

For the compound `CC(=O)Oc1ccccc1C(=O)Nc1ncc([N+](=O)[O-])s1` [NITAZOXANIDE], the Activity is given as 22.76% in data set [1]; “Non-Toxic” in data set [5]; 11.4% in [6]; 70.64% in data set [7]; 15.12% in data set [8]; 5.32% in [9]. The half-life (in general, the time needed for the level to fall by half in the phase considered) in data set [2] is 3 min. Moreover, the pIC50 (commonly the IC50 on a negative log10 scale, so that one unit is a factor of ten) in [3] was 4.70. Also, the result in data set [4] was inactive. For the same compound, the CL/F in data set [10] was 6.3 L/h/kg.
